Assay results: ChEMBL document CHEMBL4265978, “In search of constrained FTY720 and phytosphingosine analogs as dual acting anticancer agents targeting metabolic and epigenetic pathways” (Eur J Med Chem, 2018)
Active and inactive are the calls of the source. The rule behind the calls is not given here.

What was measured:
[1] = test system: FL5.12; test: Cytotoxicity against mouse FL5.12 cells after 48 hrs by DAPI or propidium iodide staining-based flow cytometric analysis; assay type: functional, cell-based; conditions: FL5.12, 48 h
Method in brief: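 FL5.12 (murine hematopoietic, IL-3-dependent) cells treated at 25,000/mL; viability read at 48 h by DAPI or propidium iodide dye exclusion on flow cytometry. IC50 fitted, reported with 95% confidence interval.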

[2] = test system: FL5.12; test: Cytotoxicity against mouse FL5.12 cells assessed as vacuole formation at 10 uM after 3 hrs by […]; assay type: functional, cell-based
Method in brief: (§1)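 FL5.12 cells treated at 200,000/mL for 3 h, then imaged at 100× by brightfield/DIC. At least 5 images per condition, at least 2 biological replicates. Two researchers scored each replicate independently: 0 no vacuoles, + some cells, ++ most cells with at least 1 vacuole, +++ all cells heavily vacuolated.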

[3] = biological target: Histone deacetylase (Homo sapiens) (UniProt Q13547+O15379+Q9UBN7+Q92769+Q9UQL6+Q8WUI4+Q9BY41+Q96DB2+P56524+Q9UKV0+Q969S8); test: Inhibition of HDAC in human HeLa cell extract at 10 to 20 uM after 15 to 30 mins by COLOR DE LYS-based colorimetric method; assay type: protein assay
Method in brief: (§2)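 Recombinant HDAC1 or HeLa extract incubated with acetylated lysine substrate at 37°C for 15-30 min. Developer then added: 10-15 min at 37°C with absorbance at 405 nm (colorimetric kit), or 15 min at RT with fluorescence at ex 355/em 460 nm, corrected using ± trichostatin A.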

[4] = test system: FL5.12; test: Downregulation of CD98 expression in mouse FL5.12 cells at 40 uM after 3 hrs by DAPI staining-based FACS analysis relative to control; assay type: functional
Method in brief: (§3)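 FL5.12 cells plated at 225-250,000/mL and treated 3 h. 150-200,000 cells stained in triplicate on ice for 30 min with PE-anti-mouse CD98, with PE rat IgG2a κ as isotype control. Read by flow cytometry, gated on viable cells (DAPI exclusion or scatter). Loss given as mean of at least 2 biological replicates.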

[5] = test system: FL5.12; test: Downregulation of CD98 expression in mouse FL5.12 cells at 10 uM after 3 hrs by DAPI staining-based FACS analysis relative to control; assay type: functional; method in brief: as §3
[6] = test system: FL5.12; test: Cytotoxicity against mouse FL5.12 cells assessed as vacuole formation at 40 uM after 3 hrs by […]; assay type: functional, cell-based; method in brief: as §1
[7] = test system: FL5.12; test: Cytotoxicity against mouse FL5.12 cells assessed as vacuole formation at 2.5 uM after 3 hrs by […]; assay type: functional, cell-based; method in brief: as §1
[8] = test system: FL5.12; test: Downregulation of CD98 expression in mouse FL5.12 cells at 2.5 uM after 3 hrs by DAPI staining-based FACS analysis relative to control; assay type: functional; method in brief: as §3
[9] = biological target: Histone deacetylase 1 (Homo sapiens) (UniProt Q13547); test: Inhibition of human recombinant HDAC1 at 20 uM after 15 to 30 mins by COLOR DE LYS-based colorimetric method; method in brief: as §2
Sequence of Histone deacetylase 1 (Homo sapiens) (Q13547 whole entry): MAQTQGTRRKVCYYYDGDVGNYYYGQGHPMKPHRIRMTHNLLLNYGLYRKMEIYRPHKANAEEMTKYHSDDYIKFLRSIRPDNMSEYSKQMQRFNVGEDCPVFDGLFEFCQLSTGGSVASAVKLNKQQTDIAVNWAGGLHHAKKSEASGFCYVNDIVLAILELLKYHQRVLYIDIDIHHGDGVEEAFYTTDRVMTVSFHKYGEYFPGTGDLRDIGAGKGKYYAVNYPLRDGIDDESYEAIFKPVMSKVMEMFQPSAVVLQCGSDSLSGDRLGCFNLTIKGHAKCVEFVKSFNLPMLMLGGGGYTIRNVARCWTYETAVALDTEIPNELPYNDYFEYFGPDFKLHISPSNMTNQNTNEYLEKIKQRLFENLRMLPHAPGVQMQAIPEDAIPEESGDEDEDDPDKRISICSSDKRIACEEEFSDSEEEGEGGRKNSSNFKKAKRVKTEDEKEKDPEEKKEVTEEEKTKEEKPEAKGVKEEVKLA

inhibition [3]	inhibition [9]	SMILES	IC50 [1]	Activity [2]	Activity [4]	Activity [5]	Activity [6]	Activity [7]	Activity [8]
inactive	–	CCCCCCCCc1ccc(CC(=O)[C@H]2C[C@H](OP(=O)(O)O)CN2)cc1.Cl	25.3 µM	inactive	8%	5%	inactive	–	–
–	–	CCCCCCCCc1ccc([C@H]2CCN[C@@H]2CO)cc1	2.1 µM	Active	–	66%	–	Active	41%
inactive	–	CCCCCCCCc1ccc(CC(O)[C@H]2C[C@H](O)CN2)cc1.Cl (stereo not given in full)	1.8 µM	Active	–	62%	–	inactive	9%
–	–	CCCCCCCCc1ccc(C(=O)C[C@@H]2C[C@@H](O)CN2)cc1.Cl	2.1 µM	Active	–	46%	–	Active	22%
–	–	CCCCCCCCc1ccc(C(=O)C[C@@H]2CCCN2)cc1.Cl	2.5 µM	Active	–	57%	–	Active	28%
–	–	Cc1nc(/C=C/CCCCCc2ccc([C@H]3CCN[C@@H]3CO)cc2)co1.Cl	10.2 µM	inactive	61%	18%	inactive	–	5%
–	–	CCCCCCCCc1ccc(C(=O)[C@H]2C[C@H](OP(=O)(O)O)CN2)cc1.Cl	12.8 µM	inactive	0%	-9%	inactive	inactive	–
–	inactive	CCCCCCCCc1ccc(C(=O)C[C@H]2C[C@H](CO)CN2)cc1.Cl	2 µM	Active	–	60%	–	Active	44%
–	–	CCCCCCCCc1ccc(C(=O)[C@H]2C[C@H](CO)CN2)cc1.Cl	19.6 µM	inactive	61%	19%	Active	inactive	0%
–	–	CCCCCCCCc1ccc(CC[C@@H]2CCCN2)cc1.Cl	2.8 µM	Active	–	63%	–	Active	41%
–	–	CCCCCCCCc1ccc(C(=O)CC[C@@H]2C[C@@H](O)CN2)cc1.Cl	2.1 µM	Active	–	52%	–	Active	15%
inactive	–	CCCCCCCCc1ccc(CC(=O)[C@@H]2C[C@@H](OP(=O)(O)O)CN2)cc1.Cl	25 µM	inactive	0%	3%	inactive	–	–
–	–	CCCCCCCCc1ccc(C[C@@H]2C[C@@H](O)CN2)cc1	2.2 µM	Active	–	63%	–	Active	40%
–	–	CCCCCCCCc1ccc(CC(=O)[C@H]2C[C@H](O)CN2)cc1.Cl	17.1 µM	inactive	54%	16%	Active	inactive	11%
–	–	Cc1nc(CCCCCCCc2ccc([C@H]3CCN[C@@H]3CO)cc2)co1.Cl	8.4 µM	inactive	61%	33%	inactive	–	5%
–	–	CCCCCCCCc1ccc([C@@H]2CC[C@H]3C[C@H](CO)CN32)cc1.Cl	12.2 µM	inactive	68%	32%	Active	inactive	0%
–	–	CCCCCCCCc1ccc(C(=O)CC[C@H]2C[C@H](CO)CN2)cc1.Cl	4 µM	Active	–	46%	–	inactive	8%
–	–	CCCCCCCCc1ccc(CCC(N)(CO)CO)cc1 [FINGOLIMOD]	2.1 µM	Active	–	63%	–	Active	30%
–	–	CCCCCCCCc1ccc(C(=O)[C@@H]2CCCN2)cc1.Cl	> 40 µM	inactive	33%	-4%	Active	inactive	-21%
–	–	O=C(CCCCCCC(=O)Nc1ccccc1)NO	–	Active	–	–	–	–	–
–	–	CCCCCCCCc1ccc(C(=O)[C@H]2C[C@H](O)CN2)cc1.Cl	15.3 µM	Active	41%	51%	Active	inactive	12%
inactive	–	CCCCCCCCc1ccc(CC(O)[C@@H]2C[C@@H](O)CN2)cc1.Cl (stereo not given in full)	3 µM	Active	–	62%	–	Active	19%
–	–	Cl.OC[C@H]1NCC[C@@H]1c1ccc(CCCOCc2ccccc2)cc1	10.9 µM	inactive	51%	14%	inactive	–	11%
–	–	CCCCCCCCc1ccc(C(=O)[C@@H]2C[C@@H](O)CN2)cc1.Cl	28.1 µM	–	48%	9%	Active	inactive	2%
–	–	CCCCCCCCc1ccc(CC(=O)[C@@H]2C[C@@H](O)CN2)cc1.Cl	18.6 µM	inactive	59%	23%	Active	inactive	13%
–	–	CC(=O)CCCCCCc1ccc([C@H]2CCN[C@@H]2CO)cc1.Cl	15.1 µM	inactive	23%	-8%	inactive	–	-15%
–	–	CCCCCCCCc1ccc(C(C[C@@H]2CCCN2)OC)cc1.Cl (stereo not given in full)	3 µM	Active	–	58%	–	inactive	16%
–	–	CCCCCCCCc1ccc(C(=O)[C@@H]2C[C@@H](OP(=O)(O)O)CN2)cc1.Cl	12.9 µM	inactive	-8%	3%	inactive	inactive	–
